Yeast eIF2B: eIF2B (yeast) activity modulation; S. cerevisiae eIF2B-epsilon R284H, GCN4-lacZ luminescence; inhibition, % at 25 µM (by protocol); 0.91% of 27,000 active;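 active = mutant luminescence inhibited past about 50% while wild type luminescence and mutant growth stay under set limits, limit read from the data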
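System: Yeast eIF2B-epsilon R284H mutant carrying GCN4–beta-galactosidase fusion | Read-out basis: Percent inhibition, luminescence and growth | Compound: 25 µM single dose | Times: 16 h at 30 °C exposure | Measured by: Luminescence and A595 | Buffer or medium: YPD medium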
Yeast growth tox: Compounds toxic to wild-type S. cerevisiae growth; A595 turbidity, 16 h; growth inhibition, % at 25 µM (by protocol); 0.3% of 30,000 active; AID 685;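 active = mutant and wild-type yeast strains alike exhibit over 30% growth inhibition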
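system = S. cerevisiae wild-type or eIF2Bepsilon-R284H mutant strain | buffer or medium = YPD medium | dosing = one dose, 25 µM compound, 0.2% DMSO | schedule = 16 h at 30 °C | measured by = A595 turbidity | evaluation = growth inhibition (%) versus cell controls and blanks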
Large screens that a line does not name were inactive. Shown are actives, neighbours in structure and some others; about 1.1% of the full set was active somewhere.

CCCCCCCC(=O)NC(Oc1ccccc1[N+](=O)[O-])C(Cl)(Cl)Cl (stereo not drawn)	none
O=C(COc1ccc(Cl)cc1Cl)N1CCN(C/C=C/c2ccccc2)CC1	Yeast growth tox 44.2
CN1CCN(C(=O)COc2ccc(S(=O)(=O)NCc3ccccc3)cc2Cl)CC1	none (no result: Yeast eIF2B)
Cc1cc(C)nc(-n2c(C)nc3cc(Cl)ccc3c2=O)c1	none
CN(C)Cc1ccccc1OC(=O)N(C)C	none
CN(C)C(=O)Oc1ccc(OC(=O)c2ccccc2)cc1	Yeast eIF2B 51.1
Cc1ccc2c(c1)CNc1ccccc1O2	none
COc1nc(NC(C)C)nc(NC(C)C)n1	none (no result: Yeast eIF2B)
c1ccc2c(c1)CNc1ccccc1O2	Yeast eIF2B 56.5

Source: PubChem BioAssay (PCMD)
